Measurements taken from ChEMBL document CHEMBL3232811, “Mineralocorticoid receptor antagonists: identification of heterocyclic amide replacements in the oxazolidinedione series” (Bioorg Med Chem Lett, 2014).

What was measured:
Assay type in all cases: ADME, organism-based
Details in all cases: in vivo
[1] = Oral bioavailability in rat at 2 mg/kg
Method in brief: (§1)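 Rat PK: compound formulated at 1 mg/mL in PEG 200:water (70:30). Dosed iv at 1 mg/kg (n = 2) and orally at 2 mg/kg (n = 3). Blood concentrations measured by LC/MS/MS after protein precipitation with acetonitrile.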

Rattus norvegicus = assay: Dose normalized AUC in rat at 1 mg/kg, iv; parameters: dose 1 mg/kg, route intravenous; method in brief: as §1
[2] = Volume of distribution in rat at 1 mg/kg, iv and 2 mg/kg, po; method in brief: as §1

Structure (SMILES) | bioavailability [1] | AUC/dose (Rattus norvegicus) | Vd [2]
COc1cc(OC)cc(-c2nnc([C@@]3(Cc4ccccc4)OC(=O)N([C@H](C)c4ccccc4)C3=O)o2)c1 | 44% | 3.7 µM·kg·h/mg | 1.2 L/kg
C[C@H](c1ccccc1)N1C(=O)O[C@](Cc2ccccc2)(c2nnc(C3(c4ccccc4)CC3)o2)C1=O | 89% | 4.4 µM·kg·h/mg | 1 L/kg
